Results published in ChEMBL document CHEMBL1800057, “Discovery of dual inducible/neuronal nitric oxide synthase (iNOS/nNOS) inhibitor development candidate 4-((2-cyclobutyl-1H-imidazo[4,5-b]pyrazin-1-yl)methyl)-7,8-difluoroquinolin-2(1H)-one (KD7332) part 2: identification of a novel, potent, and selective series of benzimidazole-quinolinone …” (J Med Chem, 2010).
Active and inactive are the calls of the source.

What was measured:
Homo sapiens [1] = organism: Homo sapiens; experiment: Selectivity for human iNOS over human eNOS
Method in brief: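 Ratio of EC₅₀ values from transiently transfected HEK293 cells. iNOS: plasmid, 18 h with compound, 1400W control, n = 8/point. eNOS: 15 μg human eNOS plasmid, 24 h with compound at 37 °C, then A23187 (83 nM final) for 18 h, SEITU (100 μM final) control, n = 3/point. NO read by DAN fluorescence; each EC₅₀ from three runs of 10-point curves.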

[2] = Plasma clearance in mouse; assay type: ADME, organism-based
[3] = Oral bioavailability in mouse at 10 mg/kg; assay type: ADME, organism-based; conditions: in vivo
[4] = Half life in mouse at 1 mg/kg, iv and 10 mg/kg, po; assay type: ADME, organism-based; conditions: in vivo
[5] = target: T1, Nitric oxide synthase, inducible (Homo sapiens, UniProt P35228); experiment: Inhibition of human iNOS
Method in brief: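 HEK293 cells grown to about 70% confluence in DMEM with 10% FBS and pen/strep, then transiently transfected with human iNOS plasmid using Fugene 6 for 4 h at 37 °C, 10% CO₂. Cells replated at 5e5 cells/mL and treated at once with compound; 1400W (100 μM final) as positive control. After 18 h, NO read as DAN-nitrite fluorescence. EC₅₀ from three runs, 10-point curves, n = 8/point.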

[6] = Cmax in mouse at 1 mg/kg, iv and 10 mg/kg, po; assay type: ADME, organism-based; conditions: in vivo
[7] = Plasma clearance in mouse at 1 mg/kg, iv and 10 mg/kg, po; assay type: ADME, organism-based
[8] = Half life in mouse; assay type: ADME, organism-based; conditions: in vivo
[9] = Volume of distribution at steady state in mouse at 1 mg/kg, iv and 10 mg/kg, po; assay type: ADME, organism-based; conditions: in vivo, read-out: Vdss
Homo sapiens [10] = organism: Homo sapiens; experiment: Ratio of IC50 for human eNOS to EC50 for human iNOS
Homo sapiens [11] = organism: Homo sapiens; experiment: Ratio of IC50 for human nNOS to EC50 for human iNOS
Mus musculus [12] = experiment: Antiallodynic activity against von Frey hair mechanically stimulated neuropathic pain in mouse Chung model of neuropathic pain assessed as attenuation of tactile allodynia at 30 mg/kg, po; assay type: functional, organism-based; set-up: dose 30 mg/kg
Method in brief: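 Spinal nerve ligation (Chung) surgery done under isoflurane anaesthesia (5% induction, 2-3% maintenance). Only mice with baseline 50% withdrawal threshold ~0.2-0.3 g at days 5-10 after surgery were included. Von Frey filaments applied for 10 s each; 50% threshold calculated by Dixon up-down method. Compound given po at 30 mg/kg, and also 30 mg/kg BID for four days.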

Mus musculus [13] = experiment: Antiallodynic activity against von Frey hair mechanically stimulated neuropathic pain in mouse Chung model of neuropathic pain assessed as attenuation of tactile allodynia at 30 mg/kg, po bid for 4 days; assay type: functional, organism-based; set-up: dose 30 mg/kg
Method in brief: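 Spinal nerve ligation in mice under isoflurane (5% induction, 2-3% maintenance). Von Frey filaments pressed on the paw for up to 10 s. 50% withdrawal threshold derived by Dixon's up-down method. Only mice with baseline thresholds of ~0.2-0.3 g between 5 and 10 days post-surgery were included. Dosing was oral.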

Rhesus monkey = experiment: Inhibition of capsaicin-induced thermal hyperalgesia in rhesus monkey model; assay type: functional, organism-based; conditions: Macaca mulatta
Mus musculus [14] = experiment: Neurotoxicity in C57Bl/6j mouse assessed as inability to maintain equilibrium on rotarod up to 1000 mg/kg, po determined 1 to 3 hrs postdose by rotarod test; assay type: toxicity, organism-based; set-up: dose 1000 mg/kg, route oral; conditions: in vivo
Method in brief: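 Male C57Bl/6j mice were acclimated to the rotarod at 4 rpm, then given two training sessions on an accelerating rod (4-40 rpm over 300 s). Only mice with latencies >60 s were kept. After oral dosing, latency to fall from the accelerating rod was recorded at 1, 2 and 3 h.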

Mus musculus [15] = experiment: Antinociceptive activity against formalin-induced pain in mouse assessed as attenuation of nocifensive phase 2 behaviors during phase 2 (25 to 45 mins post formalin injection) administered via oral gavage 30 mins before to formalin challenge; assay type: functional
Method in brief: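 Mice were given compound by oral gavage in PEG/Tween 80/PVP + CMC vehicle 30 min before 20 μL of 5% formalin was injected into the left hind paw. Paw flinching, licking and biting were timed in 5 min bins by a single observer. Read-out was time in nociceptive behaviour at 25-45 min. Mean ± SE, n = 5-6, one-way ANOVA with post hoc tests.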

Mus musculus [16] = experiment: Antiallodynic activity against von Frey hair mechanically stimulated neuropathic pain in mouse Chung model of neuropathic pain assessed as attenuation of tactile allodynia at 300 mg/kg, po; assay type: functional, organism-based; set-up: dose 300 mg/kg
[17] = target: T1, Nitric oxide synthase, inducible; experiment: Inhibition of human iNOS expressed in HEK293 cells assessed as inhibition of nitric oxide production after 18 hrs using 2,3-diaminonaphthalene by fluorescence assay; assay type: cell-based
Method in brief: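 HEK293 cells grown to ~70% confluence in DMEM/10% FBS with pen/strep, transiently transfected with 10 μg human or murine iNOS plasmid plus Fugene 6 for 4 h at 37 °C, 10% CO2. Cells replated at 5e5 cells/mL and dosed with compound at once; 1400W (100 μM final) as positive control. After 18 h, DAN (10 μg/mL final) in HCl (0.1 N final) added for 20 min at room temperature. Fluorescence read after NaOH (0.12 N final).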

Nitric oxide synthase 1 [18] = target: T2, Nitric oxide synthase 1 (Homo sapiens, UniProt P29475); experiment: Inhibition of human nNOS expressed in HEK293 cells assessed as inhibition ionomycin induced nitric oxide production incubated for 24 hrs measured after 18 hrs of ionomycin challenge using 2,3-diaminonaphthalene by fluorescence assay; assay type: cell-based
Method in brief: (§1)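 HEK293 cells transfected for 4 h at 37 °C with human nNOS (10 μg) or human eNOS (15 μg) plasmid (Fugene 6, 3:1). Cells replated at 5e5 cells/mL and dosed with compound at once; SEITU (100 μM final) as positive control. After 24 h, cells activated with A23187 (83 nM final) for eNOS or ionomycin (30 μM final) for nNOS. NO read 18 h later as nitrite-DAN fluorescence.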

Nitric oxide synthase 1 [19] = target: T2, Nitric oxide synthase 1; experiment: Inhibition of human nNOS expressed in HEK293 cells assessed as inhibition ionomycin induced nitric oxide production at 100 uM incubated for 24 hrs measured after 18 hrs of ionomycin challenge using 2,3-diaminonaphthalene by fluorescence assay; assay type: cell-based
Nitric oxide synthase 3 = target: T3, Nitric oxide synthase 3 (Homo sapiens, UniProt P29474); experiment: Inhibition of human eNOS expressed in HEK293 cells assessed as inhibition A23187 induced nitric oxide production incubated for 24 hrs measured after 18 hrs of […] challenge using 2,3-diaminonaphthalene by fluorescence assay; assay type: cell-based; method in brief: as §1
T3 sequence (P29474 whole entry): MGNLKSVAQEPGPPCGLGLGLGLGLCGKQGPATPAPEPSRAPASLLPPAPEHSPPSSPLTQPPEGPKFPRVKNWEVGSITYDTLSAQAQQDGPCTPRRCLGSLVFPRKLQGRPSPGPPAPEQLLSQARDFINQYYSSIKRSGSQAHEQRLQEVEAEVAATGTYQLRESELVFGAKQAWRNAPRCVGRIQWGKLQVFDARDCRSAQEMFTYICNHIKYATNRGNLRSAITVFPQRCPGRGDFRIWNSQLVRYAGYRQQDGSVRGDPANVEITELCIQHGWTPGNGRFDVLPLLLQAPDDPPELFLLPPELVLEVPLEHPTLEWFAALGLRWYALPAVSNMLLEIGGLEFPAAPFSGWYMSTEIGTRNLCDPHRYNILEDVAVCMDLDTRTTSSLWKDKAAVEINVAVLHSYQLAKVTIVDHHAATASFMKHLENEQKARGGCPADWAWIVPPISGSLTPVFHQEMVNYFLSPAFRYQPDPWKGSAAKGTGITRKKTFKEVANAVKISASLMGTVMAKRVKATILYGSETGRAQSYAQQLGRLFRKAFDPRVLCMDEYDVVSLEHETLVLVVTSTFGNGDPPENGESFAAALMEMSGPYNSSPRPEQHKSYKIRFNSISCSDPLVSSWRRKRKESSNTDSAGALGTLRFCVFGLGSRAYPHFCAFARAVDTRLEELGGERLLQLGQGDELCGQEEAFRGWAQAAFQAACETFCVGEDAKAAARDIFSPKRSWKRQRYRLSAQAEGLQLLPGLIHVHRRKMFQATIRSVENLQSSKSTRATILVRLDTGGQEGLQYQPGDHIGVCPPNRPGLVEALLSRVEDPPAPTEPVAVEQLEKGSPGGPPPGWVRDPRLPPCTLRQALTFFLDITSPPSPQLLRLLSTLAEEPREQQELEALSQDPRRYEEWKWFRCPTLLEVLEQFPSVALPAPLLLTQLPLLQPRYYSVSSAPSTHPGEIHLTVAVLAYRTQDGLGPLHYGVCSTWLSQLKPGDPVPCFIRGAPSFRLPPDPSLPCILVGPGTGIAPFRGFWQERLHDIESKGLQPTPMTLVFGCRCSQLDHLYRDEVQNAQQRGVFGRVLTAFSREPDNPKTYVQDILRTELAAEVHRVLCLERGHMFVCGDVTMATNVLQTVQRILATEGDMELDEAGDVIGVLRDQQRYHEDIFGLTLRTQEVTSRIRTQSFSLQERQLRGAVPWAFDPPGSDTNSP

[20] = target: T4, Nitric oxide synthase 3 (Homo sapiens) (UniProt P29474); experiment: Inhibition of human eNOS expressed in HEK293 cells assessed as inhibition A23187 induced nitric oxide production at 100 uM incubated for 24 hrs measured after 18 hrs of […] challenge using 2,3-diaminonaphthalene by fluorescence assay; assay type: cell-based
T4 sequence (whole entry): T3 sequence (P29474 whole entry)

Liver = experiment: Half life in mouse liver microsomes assessed as formation of oxidation product and glucuronide conjugate; assay type: ADME, Microsome
Method in brief: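 Mouse liver microsomes run under combined phase I oxidation and phase II glucuronide conjugation; half-life reported in minutes.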

T2 sequence (P29475 whole entry): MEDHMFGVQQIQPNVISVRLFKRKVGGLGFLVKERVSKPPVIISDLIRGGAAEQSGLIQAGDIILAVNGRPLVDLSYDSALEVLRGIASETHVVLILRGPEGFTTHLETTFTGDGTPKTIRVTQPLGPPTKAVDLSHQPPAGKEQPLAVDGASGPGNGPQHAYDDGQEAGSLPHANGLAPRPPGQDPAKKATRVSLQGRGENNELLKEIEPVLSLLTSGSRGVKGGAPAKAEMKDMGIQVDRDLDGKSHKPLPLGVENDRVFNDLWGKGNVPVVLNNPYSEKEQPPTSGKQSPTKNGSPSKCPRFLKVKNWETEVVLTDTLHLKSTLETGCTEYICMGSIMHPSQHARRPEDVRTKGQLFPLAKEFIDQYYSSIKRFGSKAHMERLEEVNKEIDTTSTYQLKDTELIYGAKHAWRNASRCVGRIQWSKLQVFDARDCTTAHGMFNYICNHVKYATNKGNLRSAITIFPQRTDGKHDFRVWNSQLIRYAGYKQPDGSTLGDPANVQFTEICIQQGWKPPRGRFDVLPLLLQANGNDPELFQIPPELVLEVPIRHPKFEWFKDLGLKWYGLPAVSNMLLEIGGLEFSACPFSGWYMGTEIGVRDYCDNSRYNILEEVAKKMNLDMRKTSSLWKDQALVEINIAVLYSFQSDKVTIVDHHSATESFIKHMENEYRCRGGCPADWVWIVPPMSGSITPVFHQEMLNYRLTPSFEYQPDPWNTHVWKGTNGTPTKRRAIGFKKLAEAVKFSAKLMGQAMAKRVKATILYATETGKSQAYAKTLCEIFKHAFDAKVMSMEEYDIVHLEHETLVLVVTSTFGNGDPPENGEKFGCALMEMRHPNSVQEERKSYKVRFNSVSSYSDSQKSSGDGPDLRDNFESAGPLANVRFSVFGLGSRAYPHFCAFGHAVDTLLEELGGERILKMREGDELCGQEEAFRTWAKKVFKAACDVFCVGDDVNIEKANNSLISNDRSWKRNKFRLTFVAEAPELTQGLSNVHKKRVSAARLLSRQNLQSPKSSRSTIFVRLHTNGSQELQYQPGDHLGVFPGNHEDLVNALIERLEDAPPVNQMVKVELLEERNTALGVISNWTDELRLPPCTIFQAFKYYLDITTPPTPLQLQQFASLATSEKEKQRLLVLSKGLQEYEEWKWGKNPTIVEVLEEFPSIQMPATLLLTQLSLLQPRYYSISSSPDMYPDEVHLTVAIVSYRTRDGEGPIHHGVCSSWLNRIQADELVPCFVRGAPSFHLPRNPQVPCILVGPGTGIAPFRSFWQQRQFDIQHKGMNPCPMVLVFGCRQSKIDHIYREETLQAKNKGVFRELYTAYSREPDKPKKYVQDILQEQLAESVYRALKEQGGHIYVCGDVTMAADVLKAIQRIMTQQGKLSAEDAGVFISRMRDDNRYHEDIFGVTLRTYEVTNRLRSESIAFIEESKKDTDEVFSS
T1 sequence (P35228 whole entry): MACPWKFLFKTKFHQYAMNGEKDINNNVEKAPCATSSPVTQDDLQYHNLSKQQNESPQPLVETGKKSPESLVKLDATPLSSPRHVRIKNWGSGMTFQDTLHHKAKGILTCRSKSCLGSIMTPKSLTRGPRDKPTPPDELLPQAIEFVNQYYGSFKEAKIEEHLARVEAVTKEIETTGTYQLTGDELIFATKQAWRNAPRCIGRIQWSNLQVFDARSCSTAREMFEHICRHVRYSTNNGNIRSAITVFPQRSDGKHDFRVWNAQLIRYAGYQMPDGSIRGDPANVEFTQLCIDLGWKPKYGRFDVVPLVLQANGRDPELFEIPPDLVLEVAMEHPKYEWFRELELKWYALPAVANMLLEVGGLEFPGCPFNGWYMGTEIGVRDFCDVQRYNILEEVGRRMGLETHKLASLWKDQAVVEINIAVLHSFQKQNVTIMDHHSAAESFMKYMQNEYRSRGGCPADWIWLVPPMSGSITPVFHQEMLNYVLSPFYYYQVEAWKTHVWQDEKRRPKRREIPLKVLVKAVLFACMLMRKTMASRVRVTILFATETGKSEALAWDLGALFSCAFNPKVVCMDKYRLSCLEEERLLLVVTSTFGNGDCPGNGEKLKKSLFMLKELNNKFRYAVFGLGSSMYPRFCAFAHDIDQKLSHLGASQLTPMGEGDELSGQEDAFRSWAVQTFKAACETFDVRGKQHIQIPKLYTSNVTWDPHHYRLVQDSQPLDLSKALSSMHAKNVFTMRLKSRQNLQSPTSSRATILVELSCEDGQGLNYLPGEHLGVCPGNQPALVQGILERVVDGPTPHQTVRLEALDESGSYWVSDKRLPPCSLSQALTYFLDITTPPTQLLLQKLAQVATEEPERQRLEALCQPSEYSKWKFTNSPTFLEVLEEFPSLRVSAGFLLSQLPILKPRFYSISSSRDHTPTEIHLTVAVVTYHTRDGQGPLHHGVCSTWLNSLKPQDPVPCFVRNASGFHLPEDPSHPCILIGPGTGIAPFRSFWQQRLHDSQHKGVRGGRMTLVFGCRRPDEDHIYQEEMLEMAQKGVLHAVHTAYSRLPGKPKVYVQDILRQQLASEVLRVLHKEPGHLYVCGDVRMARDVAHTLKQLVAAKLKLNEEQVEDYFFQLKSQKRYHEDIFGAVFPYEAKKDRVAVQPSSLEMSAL

With `Cc1ncsc1C(=O)N(Cc1cc(=O)[nH]c2c(F)cccc12)c1cccc(Cl)c1` as the molecule, how does the Selectivity ratio (Homo sapiens [1]) read?
Its Selectivity ratio is > 2000.

And the clearance [2]?
The clearance was > 100 mL/min/kg.

And the bioavailability [3]?
The bioavailability was 7%.

What about the half-life [4] of the same molecule?
The half-life was 12 min.

What about the IC50 [5] of the same molecule?
The IC50 was 0.011 µM.

And the Cmax [6]?
Its Cmax is 1400 ng/mL.

What about the clearance [7] of the same molecule?
Its clearance is > 100 mL/min/kg.

What about the half-life [8] of the same molecule?
The half-life was 12 min.

What about the Vd [9] of the same molecule?
Its Vd is 1.6 L/kg.

Which Ratio EC50 (Homo sapiens [10]) does the source give for `O=c1cc(Cn2c(C3CCC3)nc3nccnc32)c2ccc(F)c(F)c2[nH]1` here?
The Ratio EC50 was 180.

What about the Ratio EC50 (Homo sapiens [11]) of the same molecule?
The Ratio EC50 was 3.3.

What about the Activity (Mus musculus [12]) of the same molecule?
The Activity was “Active”.

What about the Activity (Mus musculus [13]) of the same molecule?
Its Activity is “Active”.

What about the inhibition (Rhesus monkey) of the same molecule?
The inhibition was “Active”.

With `CN1CC[C@]23c4c5ccc(O)c4O[C@H]2[C@@H](O)C=C[C@H]3[C@H]1C5` as the molecule, how does the Activity (Mus musculus [13]) read?
The Activity was “Active”.

Which results are given for `NCC1(CC(=O)O)CCCCC1` [GABAPENTIN]?
Activity (Mus musculus [14]): Dose-dependent effect; ED50 (Mus musculus [15]): 110 mg/kg; Activity (Mus musculus [16]): Active

For `CC(C)(C)c1nc2ccccc2n1Cc1cc(=O)[nH]c2c(F)c(F)ccc12`, which EC50 [17] is on record?
The EC50 was 48 µM.

What about the EC50 (Nitric oxide synthase 1 [18]) of the same molecule?
Its EC50 is > 100 µM.

What about the Ratio EC50 (Homo sapiens [10]) of the same molecule?
Its Ratio EC50 is > 2.

And the inhibition (Nitric oxide synthase 1 [19])?
Its inhibition is < 50%.

And the EC50 (Nitric oxide synthase 3)?
Its EC50 is > 100 µM.

What about the inhibition [20] of the same molecule?
Its inhibition is < 50%.

What about the Ratio EC50 (Homo sapiens [11]) of the same molecule?
The Ratio EC50 was > 2.

And the t1/2 (Liver)?
Its t1/2 is > 120 min.
